Experiments:
[1] = molecular target: S-adenosylmethionine decarboxylase (Escherichia coli) (UniProt P0A7F6); assay: Compound was evaluated for the inhibitor against Escherichia coli S-adenosyl-L-methionine decarboxylase
HL-60 [2] = assay: Polyamine levels in cultured HL60 cells on spermine at the concentration of 100.0 uM; format: functional, Homo sapiens
Procedure, shortened: (§1)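 HL60 human promyelocytic leukemia cells exposed to inhibitor for 96 h, then sonicated. AdoMet-DC activity measured by the Anton and Kutny method. Intracellular putrescine, spermidine and spermine quantified by HPLC (Danzin method). Each value is the mean of two determinations.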

HL-60 [3] = assay: Polyamine levels in cultured HL60 cells on putrescine at the concentration of 100.0 uM; format: functional, Homo sapiens
Procedure, shortened: as §1

HL-60 [4] = assay: Polyamine levels in cultured HL60 cells on spermine at the concentration of 0.1 uM; format: functional, Homo sapiens
Procedure, shortened: as §1

HL-60 [5] = assay: Polyamine levels in cultured HL60 cells on spermidine at the concentration of 100.0 uM; format: functional, Homo sapiens
Procedure, shortened: as §1

HL-60 [6] = assay: Polyamine levels in cultured HL60 cells on S-Adenosyl-methionine decarboxylase at the concentration of 10.0 uM; format: functional, Homo sapiens
Procedure, shortened: as §1

[7] = system: Trypanosoma brucei brucei; assay: Compound was evaluated for the inhibition of growth of Trypanosoma brucei; format: functional, organism-based
Procedure, shortened: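 T. brucei brucei bloodforms cultured in modified Iscove's medium, 3% CO2 in air, 37 °C, feeder layer-free. Inhibitor dissolved in medium; half the volume replaced daily with double-strength inhibitor. Growth read by daily cell counts, IC50 after 48 h. Alternatively: 24 h with inhibitor, wash, 24 h with 1.0 μCi [3H]hypoxanthine, filtration and scintillation counting. Mean of two determinations.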

HL-60 [8] = assay: Polyamine levels in cultured HL60 cells on spermine at the concentration of 10.0 uM; format: functional, Homo sapiens
Procedure, shortened: as §1

[9] = system: Trypanosoma brucei rhodesiense; assay: Compound was evaluated for the percentage inhibition of growth of uM; format: functional
[10] = molecular target: T1, S-adenosylmethionine decarboxylase proenzyme (Homo sapiens, UniProt P17707); assay: (§2) Compound was evaluated for the inhibitor constant against human S-adenosyl-L-methionine decarboxylase
T1 sequence (P17707 whole entry): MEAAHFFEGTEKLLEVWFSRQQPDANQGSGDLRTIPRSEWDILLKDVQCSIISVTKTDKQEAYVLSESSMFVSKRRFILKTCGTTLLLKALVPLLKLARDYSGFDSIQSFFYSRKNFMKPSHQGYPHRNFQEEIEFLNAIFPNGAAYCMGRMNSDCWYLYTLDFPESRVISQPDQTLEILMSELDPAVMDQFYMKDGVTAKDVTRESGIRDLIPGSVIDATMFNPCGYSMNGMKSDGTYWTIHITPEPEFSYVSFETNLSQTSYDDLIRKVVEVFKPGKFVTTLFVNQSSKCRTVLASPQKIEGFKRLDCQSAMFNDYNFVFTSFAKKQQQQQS

HL-60 [11] = assay: Polyamine levels in cultured HL60 cells on putrescine at the concentration of 1.0 uM; format: functional, Homo sapiens
Procedure, shortened: as §1

HL-60 [12] = assay: Polyamine levels in cultured HL60 cells on spermidine at the concentration of 10.0 uM; format: functional, Homo sapiens
Procedure, shortened: as §1

[13] = molecular target: T2, S-adenosylmethionine decarboxylase proenzyme (Homo sapiens) (UniProt P17707); assay: as §2
T2 sequence (whole entry): T1 sequence (P17707 whole entry)

HL-60 [14] = assay: Polyamine levels in cultured HL60 cells on S-Adenosyl-methionine decarboxylase at the concentration of 1.0 uM; format: functional, Homo sapiens
Procedure, shortened: as §1

HL-60 [15] = assay: Polyamine levels in cultured HL60 cells on S-Adenosyl-methionine decarboxylase at the concentration of 0.1 uM; format: functional, Homo sapiens
Procedure, shortened: as §1

HL-60 [16] = assay: Polyamine levels in cultured HL60 cells on spermidine at the concentration of 50.0 uM; format: functional, Homo sapiens
Procedure, shortened: as §1

HL-60 [17] = assay: Polyamine levels in cultured HL60 cells on spermidine at the concentration of 0.1 uM; format: functional, Homo sapiens
Procedure, shortened: as §1

HL-60 [18] = assay: Polyamine levels in cultured HL60 cells on spermine at the concentration of 50.0 uM; format: functional, Homo sapiens
Procedure, shortened: as §1

HL-60 [19] = assay: Polyamine levels in cultured HL60 cells on spermidine at the concentration of 1.0 uM; format: functional, Homo sapiens
Procedure, shortened: as §1

[20] = system: Trypanosoma brucei rhodesiense; assay: Compound was evaluated for the inhibition of growth of brucei rhodesiense (KETRI 243).; format: functional, organism-based
HL-60 [21] = assay: Polyamine levels in cultured HL60 cells on S-Adenosyl-methionine decarboxylase at the concentration of 100.0 uM; format: functional, Homo sapiens
Procedure, shortened: as §1

HL-60 [22] = assay: Polyamine levels in cultured HL60 cells on putrescine at the concentration of 0.1 uM; format: functional, Homo sapiens
Procedure, shortened: as §1

HL-60 [23] = assay: Polyamine levels in cultured HL60 cells on putrescine at the concentration of 10.0 uM; format: functional, Homo sapiens
Procedure, shortened: as §1

HL-60 [24] = assay: Polyamine levels in cultured HL60 cells on putrescine at the concentration of 50.0 uM; format: functional, Homo sapiens
Procedure, shortened: as §1

HL-60 [25] = assay: Polyamine levels in cultured HL60 cells on S-Adenosyl-methionine decarboxylase at the concentration of 50.0 uM; format: functional, Homo sapiens
Procedure, shortened: as §1

HL-60 [26] = assay: Polyamine levels in cultured HL60 cells on spermine at the concentration of 1.0 uM; format: functional, Homo sapiens
Procedure, shortened: as §1

[27] = molecular target: T2, S-adenosylmethionine decarboxylase proenzyme (Homo sapiens); assay: (§3) compound was evaluated for the inhibitor constant against human S-adenosyl-L-methionine decarboxylase
[28] = molecular target: T1, S-adenosylmethionine decarboxylase proenzyme; assay: as §3
[29] = molecular target: S-adenosylmethionine decarboxylase (Escherichia coli) (UniProt P0A7F6); assay: compound was evaluated for the inhibitor against Escherichia coli S-adenosyl-L-methionine decarboxylase.

Chain of S-adenosylmethionine decarboxylase (Escherichia coli) (P0A7F6 whole entry, looked up): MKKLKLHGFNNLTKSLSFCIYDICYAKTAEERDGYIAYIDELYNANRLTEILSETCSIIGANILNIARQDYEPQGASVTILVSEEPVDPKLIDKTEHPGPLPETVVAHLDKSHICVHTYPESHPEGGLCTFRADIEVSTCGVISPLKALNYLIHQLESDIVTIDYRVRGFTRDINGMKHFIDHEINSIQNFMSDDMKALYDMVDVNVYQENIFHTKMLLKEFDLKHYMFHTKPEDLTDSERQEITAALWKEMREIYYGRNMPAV

## C[S+](C[C@H]1O[C@@H](n2cnc3c(N)ncnc32)[C@H](O)[C@@H]1O)C1C=CC(ON)C1.O=S(=O)(O)O.O=S(=O)([O-])O (stereo not given in full)
[1]
  kinact: 0.015 min⁻¹
HL-60 [2]
  Activity: 27 nM/mg
HL-60 [3]
  Activity: 0.94 nM/mg
HL-60 [4]
  Activity: 30.4 nM/mg
HL-60 [5]
  Activity: 16.1 nM/mg
HL-60 [6]
  Activity: 293 pmol/h/mg
[7]
  IC50: 0.9 µM
HL-60 [8]
  Activity: 31.6 nM/mg
[9]
  Inhibition: 49%
[10]
  Ki: 19.6 µM
HL-60 [11]
  Activity: 0.94 nM/mg
HL-60 [12]
  Activity: 8.4 nM/mg
[13]
  kinact: 0.115 min⁻¹
HL-60 [14]
  Activity: 347 pmol/h/mg
HL-60 [15]
  Activity: 355 pmol/h/mg
HL-60 [16]
  Activity: 11.2 nM/mg
HL-60 [17]
  Activity: 7.9 nM/mg
HL-60 [18]
  Activity: 28 nM/mg
HL-60 [19]
  Activity: 10.1 nM/mg
[20]
  IC50: 10 µM
HL-60 [21]
  Activity: 489 pmol/h/mg
HL-60 [22]
  Activity: 0.71 nM/mg
HL-60 [23]
  Activity: 0.71 nM/mg
HL-60 [24]
  Activity: 0.79 nM/mg
HL-60 [25]
  Activity: 449 pmol/h/mg
HL-60 [26]
  Activity: 38.1 nM/mg

## C[S+](C[C@H]1O[C@@H](n2cnc3c(N)ncnc32)[C@H](O)[C@@H]1O)[C@H]1C=C[C@H](ON)C1 (stereo not given in full)
[27]
  kinact: 0.079 min⁻¹
[7]
  IC50: 10 µM
[28]
  Ki: 21.2 µM
[29]
  kinact: 0.025 min⁻¹

Reference: ChEMBL document CHEMBL1128365, “S-(5'-deoxy-5'-adenosyl)-1-aminoxy-4-(methylsulfonio)-2-cyclopentene (AdoMao): an irreversible inhibitor of S-adenosylmethionine decarboxylase with potent in vitro antitrypanosomal activity” (J Med Chem, 1995)
